Source: paper PMC11027041 (RSC Advances, 2024)

What was measured:
BT-549 = test: NCI-60 antiproliferative screening; assay type: cell-based; details: Homo sapiens, BT-549, read-out: percent inhibition
OVCAR-5 = test: NCI-60 antiproliferative screening; assay type: cell-based; details: Homo sapiens, OVCAR-5, read-out: percent inhibition
MCF7 = test: NCI-60 antiproliferative screening; assay type: cell-based; details: Homo sapiens, MCF7, read-out: percent inhibition
PC-3 = test: NCI-60 antiproliferative screening; assay type: cell-based; details: Homo sapiens, PC-3, read-out: percent inhibition
LOX IMVI = test: NCI-60 antiproliferative screening; assay type: cell-based; details: Homo sapiens, read-out: percent inhibition
EKVX = test: NCI-60 antiproliferative screening; assay type: cell-based; details: Homo sapiens, read-out: percent inhibition
NCI-H322M = test: NCI-60 antiproliferative screening; assay type: cell-based; details: Homo sapiens, read-out: percent inhibition
HDAC3 = HDAC3 (Homo sapiens, UniProt O15379); test: In vitro HDAC enzyme assay; assay type: biochemical
Sequence of HDAC3 (O15379 whole entry): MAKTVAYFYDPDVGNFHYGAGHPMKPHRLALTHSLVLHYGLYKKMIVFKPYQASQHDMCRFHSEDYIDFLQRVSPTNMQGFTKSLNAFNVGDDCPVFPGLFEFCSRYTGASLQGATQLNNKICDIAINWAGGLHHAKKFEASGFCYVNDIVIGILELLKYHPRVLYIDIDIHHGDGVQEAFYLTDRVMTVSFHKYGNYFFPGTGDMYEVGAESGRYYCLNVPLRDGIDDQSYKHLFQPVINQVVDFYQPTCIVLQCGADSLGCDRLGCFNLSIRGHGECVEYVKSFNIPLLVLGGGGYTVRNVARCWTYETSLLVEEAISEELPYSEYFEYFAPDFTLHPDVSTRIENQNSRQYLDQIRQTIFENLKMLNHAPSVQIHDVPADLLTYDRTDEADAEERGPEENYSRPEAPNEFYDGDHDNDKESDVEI
Sequence of HDAC3 (Q9Y618 395-489 partner limits assumed): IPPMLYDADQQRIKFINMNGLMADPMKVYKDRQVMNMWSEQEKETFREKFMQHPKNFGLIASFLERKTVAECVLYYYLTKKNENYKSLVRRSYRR

HCT-15 = test: NCI-60 antiproliferative screening; assay type: cell-based; details: Homo sapiens, HCT-15, read-out: percent inhibition
TK-10 = test: NCI-60 antiproliferative screening; assay type: cell-based; details: Homo sapiens, TK-10, read-out: percent inhibition
HOP-62 = test: NCI-60 antiproliferative screening; assay type: cell-based; details: Homo sapiens, HOP-62, read-out: percent inhibition
[1] = tested on: normal bone marrow cells HS-5; test: Cell viability assay; assay type: cell-based; details: 72 h, read-out: Antiproliferative IC50 HS-5
In short: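 Cells grown in IMDM with 20% FBS, 100 U per mL penicillin and 100 μg per mL streptomycin, then plated in 96-well format. Test compound exposure was 72 h. Alamar blue solution (1 mM, as added) was then applied for a further 5–6 h, and […] was read at 530/590 nm. Data were normalized to vehicle, as means of three independent measurements (standard errors <20%), and IC50 was calculated.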

HDAC5 = HDAC5 (Homo sapiens, UniProt Q9UQL6); test: In vitro HDAC enzyme assay; assay type: biochemical
Sequence of HDAC5 (Q9UQL6 whole entry): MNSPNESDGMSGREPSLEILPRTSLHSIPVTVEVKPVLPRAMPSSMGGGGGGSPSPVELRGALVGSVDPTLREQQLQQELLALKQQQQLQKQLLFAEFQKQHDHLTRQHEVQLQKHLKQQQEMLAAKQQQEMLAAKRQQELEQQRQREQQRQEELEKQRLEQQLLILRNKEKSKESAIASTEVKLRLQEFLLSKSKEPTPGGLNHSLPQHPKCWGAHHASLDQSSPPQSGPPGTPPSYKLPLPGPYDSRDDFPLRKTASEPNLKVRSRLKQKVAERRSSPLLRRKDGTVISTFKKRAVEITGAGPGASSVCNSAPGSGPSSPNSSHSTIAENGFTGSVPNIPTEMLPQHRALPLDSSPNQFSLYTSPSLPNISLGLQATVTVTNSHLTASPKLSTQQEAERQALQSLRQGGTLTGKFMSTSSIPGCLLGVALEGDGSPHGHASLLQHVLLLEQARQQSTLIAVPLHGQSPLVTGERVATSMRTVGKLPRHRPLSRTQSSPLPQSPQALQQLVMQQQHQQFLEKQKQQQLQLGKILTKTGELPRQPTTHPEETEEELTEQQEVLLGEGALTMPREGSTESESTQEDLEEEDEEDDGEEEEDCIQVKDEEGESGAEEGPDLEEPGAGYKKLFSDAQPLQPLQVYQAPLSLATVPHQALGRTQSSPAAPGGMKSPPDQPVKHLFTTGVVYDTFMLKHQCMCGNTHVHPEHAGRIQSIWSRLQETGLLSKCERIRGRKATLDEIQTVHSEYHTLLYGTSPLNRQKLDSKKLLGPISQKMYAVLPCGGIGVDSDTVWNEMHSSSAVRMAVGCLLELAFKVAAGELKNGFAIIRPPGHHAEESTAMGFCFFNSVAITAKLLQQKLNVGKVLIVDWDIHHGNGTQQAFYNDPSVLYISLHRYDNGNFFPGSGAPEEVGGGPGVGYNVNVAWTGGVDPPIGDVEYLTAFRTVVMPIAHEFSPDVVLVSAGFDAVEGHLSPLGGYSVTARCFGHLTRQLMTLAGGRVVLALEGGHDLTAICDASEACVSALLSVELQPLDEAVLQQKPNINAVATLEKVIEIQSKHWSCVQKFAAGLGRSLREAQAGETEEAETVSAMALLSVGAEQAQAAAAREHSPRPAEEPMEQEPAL

[2] = tested on: melanoma cell line SK-MEL-2; test: Cell viability assay; assay type: cell-based; details: Homo sapiens, SK-MEL-2, 72 h, read-out: Antiproliferative IC50 SK-MEL-2
COLO 205 = test: NCI-60 antiproliferative screening; assay type: cell-based; details: Homo sapiens, COLO 205, read-out: percent inhibition
SK-OV-3 = test: NCI-60 antiproliferative screening; assay type: cell-based; details: Homo sapiens, SK-OV-3, read-out: percent inhibition
HOP-92 = test: NCI-60 antiproliferative screening; assay type: cell-based; details: Homo sapiens, HOP-92, read-out: percent inhibition
KM12 = test: NCI-60 antiproliferative screening; assay type: cell-based; details: Homo sapiens, KM12, read-out: percent inhibition
HDAC8 = HDAC8 (Homo sapiens, UniProt Q9BY41); test: In vitro HDAC enzyme assay; assay type: biochemical
Sequence of HDAC8 (Q9BY41 whole entry): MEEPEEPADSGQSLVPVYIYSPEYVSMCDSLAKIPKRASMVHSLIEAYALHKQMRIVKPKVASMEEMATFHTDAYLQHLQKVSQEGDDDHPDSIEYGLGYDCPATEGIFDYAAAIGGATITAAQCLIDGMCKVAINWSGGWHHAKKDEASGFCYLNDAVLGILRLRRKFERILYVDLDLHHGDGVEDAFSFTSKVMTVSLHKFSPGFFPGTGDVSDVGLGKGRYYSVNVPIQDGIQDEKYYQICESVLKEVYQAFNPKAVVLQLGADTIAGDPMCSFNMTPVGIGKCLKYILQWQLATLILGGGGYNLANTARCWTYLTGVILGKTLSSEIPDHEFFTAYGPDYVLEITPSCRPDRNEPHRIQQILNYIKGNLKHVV

HT29 = test: NCI-60 antiproliferative screening; assay type: cell-based; details: Homo sapiens, HT-29, read-out: percent inhibition
SF-295 = test: NCI-60 antiproliferative screening; assay type: cell-based; details: Homo sapiens, SF-295, read-out: percent inhibition
HDAC7 = HDAC7 (Homo sapiens, UniProt Q8WUI4); test: In vitro HDAC enzyme assay; assay type: biochemical
Sequence of HDAC7 (Q8WUI4 whole entry): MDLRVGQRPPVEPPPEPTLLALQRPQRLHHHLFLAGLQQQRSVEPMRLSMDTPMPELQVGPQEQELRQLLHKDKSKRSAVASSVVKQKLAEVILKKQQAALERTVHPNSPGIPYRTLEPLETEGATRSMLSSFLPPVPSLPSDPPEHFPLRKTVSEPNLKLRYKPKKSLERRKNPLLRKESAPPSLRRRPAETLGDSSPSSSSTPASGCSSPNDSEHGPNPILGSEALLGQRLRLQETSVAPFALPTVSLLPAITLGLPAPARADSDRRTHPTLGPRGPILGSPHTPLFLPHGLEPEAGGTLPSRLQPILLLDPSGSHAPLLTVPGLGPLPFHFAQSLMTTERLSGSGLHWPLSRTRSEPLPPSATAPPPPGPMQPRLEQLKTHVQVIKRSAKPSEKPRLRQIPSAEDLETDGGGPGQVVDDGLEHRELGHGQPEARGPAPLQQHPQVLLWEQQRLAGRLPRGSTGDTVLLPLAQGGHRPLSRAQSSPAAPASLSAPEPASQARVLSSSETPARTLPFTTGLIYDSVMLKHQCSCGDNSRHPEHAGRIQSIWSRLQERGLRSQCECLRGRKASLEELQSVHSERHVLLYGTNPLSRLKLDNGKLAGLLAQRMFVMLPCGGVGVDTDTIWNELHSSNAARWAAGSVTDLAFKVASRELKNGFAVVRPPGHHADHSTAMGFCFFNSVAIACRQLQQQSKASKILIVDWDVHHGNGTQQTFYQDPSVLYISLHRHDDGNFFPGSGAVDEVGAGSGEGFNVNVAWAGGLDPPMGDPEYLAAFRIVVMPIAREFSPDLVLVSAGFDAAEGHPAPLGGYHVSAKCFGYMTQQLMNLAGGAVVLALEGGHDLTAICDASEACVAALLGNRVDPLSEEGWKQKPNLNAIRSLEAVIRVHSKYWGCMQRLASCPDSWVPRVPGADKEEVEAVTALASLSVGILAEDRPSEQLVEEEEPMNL

A498 = test: NCI-60 antiproliferative screening; assay type: cell-based; details: Homo sapiens, A498, read-out: percent inhibition
HDAC1 = HDAC1 (Homo sapiens, UniProt Q13547); test: In vitro HDAC enzyme assay; assay type: biochemical
Sequence of HDAC1 (Q13547 whole entry): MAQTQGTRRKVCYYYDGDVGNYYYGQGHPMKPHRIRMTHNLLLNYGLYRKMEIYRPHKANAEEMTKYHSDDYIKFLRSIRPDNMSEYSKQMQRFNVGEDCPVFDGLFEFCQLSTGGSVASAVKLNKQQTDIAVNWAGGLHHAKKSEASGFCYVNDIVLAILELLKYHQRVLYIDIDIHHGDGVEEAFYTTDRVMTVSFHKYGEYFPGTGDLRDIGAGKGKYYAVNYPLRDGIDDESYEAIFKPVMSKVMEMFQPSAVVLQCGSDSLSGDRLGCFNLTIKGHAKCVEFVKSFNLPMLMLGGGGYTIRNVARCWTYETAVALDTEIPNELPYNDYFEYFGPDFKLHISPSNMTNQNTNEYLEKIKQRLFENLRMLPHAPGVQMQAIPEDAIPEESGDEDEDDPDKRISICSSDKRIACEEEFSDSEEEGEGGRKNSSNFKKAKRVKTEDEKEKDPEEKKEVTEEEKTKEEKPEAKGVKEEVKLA

HDAC9 = HDAC9 (Homo sapiens, UniProt Q9UKV0); test: In vitro HDAC enzyme assay; assay type: biochemical
Sequence of HDAC9 (Q9UKV0 whole entry): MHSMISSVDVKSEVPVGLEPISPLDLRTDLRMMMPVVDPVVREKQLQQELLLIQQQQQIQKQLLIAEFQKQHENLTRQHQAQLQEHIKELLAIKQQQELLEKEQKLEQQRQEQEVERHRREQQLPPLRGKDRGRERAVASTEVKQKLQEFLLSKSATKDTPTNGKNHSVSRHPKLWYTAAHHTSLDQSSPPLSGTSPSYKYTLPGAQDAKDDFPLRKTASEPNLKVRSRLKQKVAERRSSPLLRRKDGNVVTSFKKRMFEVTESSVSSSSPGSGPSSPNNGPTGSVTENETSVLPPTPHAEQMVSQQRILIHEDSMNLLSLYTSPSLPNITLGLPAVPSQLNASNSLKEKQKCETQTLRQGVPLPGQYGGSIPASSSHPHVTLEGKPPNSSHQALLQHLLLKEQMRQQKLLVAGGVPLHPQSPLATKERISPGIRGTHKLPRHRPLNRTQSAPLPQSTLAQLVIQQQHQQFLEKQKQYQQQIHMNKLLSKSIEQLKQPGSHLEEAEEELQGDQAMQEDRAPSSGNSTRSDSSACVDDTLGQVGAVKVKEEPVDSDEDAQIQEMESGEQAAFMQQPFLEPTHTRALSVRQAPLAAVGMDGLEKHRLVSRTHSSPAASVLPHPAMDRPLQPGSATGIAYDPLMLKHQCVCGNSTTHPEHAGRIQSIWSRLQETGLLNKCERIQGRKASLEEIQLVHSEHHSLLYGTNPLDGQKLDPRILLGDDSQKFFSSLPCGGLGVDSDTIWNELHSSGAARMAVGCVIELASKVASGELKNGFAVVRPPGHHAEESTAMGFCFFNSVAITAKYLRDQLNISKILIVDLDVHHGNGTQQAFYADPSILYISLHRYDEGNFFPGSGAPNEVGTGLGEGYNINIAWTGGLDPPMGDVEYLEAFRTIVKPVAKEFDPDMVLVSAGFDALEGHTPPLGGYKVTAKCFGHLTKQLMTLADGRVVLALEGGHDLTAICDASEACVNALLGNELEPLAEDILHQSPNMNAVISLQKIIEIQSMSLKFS

M14 = test: NCI-60 antiproliferative screening; assay type: cell-based; details: Homo sapiens, M14, read-out: percent inhibition
MDA-MB-231/ATCC = test: NCI-60 antiproliferative screening; assay type: cell-based; details: Homo sapiens, MDA-MB-231, read-out: percent inhibition
NCI/ADR-RES = test: NCI-60 antiproliferative screening; assay type: cell-based; details: Homo sapiens, read-out: percent inhibition
A549/ATCC = test: NCI-60 antiproliferative screening; assay type: cell-based; details: Homo sapiens, A549, read-out: percent inhibition
786-0 = test: NCI-60 antiproliferative screening; assay type: cell-based; details: Homo sapiens, 786-0, read-out: percent inhibition

IC50 (HDAC3): 32.1 ± 1.44 nM
IC50 (HDAC5): > 50000 nM
activity for HDAC5 (in words) (HDAC5): no activity
IC50 [2]: 480 ± 10 nM
IC50 (HDAC8): > 50000 nM
activity for HDAC8 (in words) (HDAC8): no activity
IC50 (HDAC7): > 50000 nM
activity for HDAC7 (in words) (HDAC7): no activity
IC50 (HDAC1): 8.73 ± 0.46 nM
inhibition at 0.5 µM (HDAC1; read-out: Inhibition% (inhibition rate, IR) against HDAC1, at a concentration of 500 nM, duplicate): 99.2%
IC50 (HDAC9): > 50000 nM
activity for HDAC9 (in words) (HDAC9): no activity
Structure (SMILES): COc1ccc(CN2[C@@H](C(=O)NCCCCCCC(=O)NO)Cc3c([nH]c4ccccc34)[C@@H]2C2CC2)cc1 [Compound 13d, (1S,3R)-1-Cyclopropyl-N-(7-(hydroxyamino)-7-oxoheptyl)-2-(4-methoxybenzyl)-2,3,4,9-tetrahydro-1H-pyrido[3,4-b]indole-3-carboxamide]
inhibition at 10 µM (BT-549): 74.5%
inhibition at 10 µM (OVCAR-5): 100%
inhibition at 10 µM (MCF7): 93.6%
inhibition at 10 µM (PC-3): 80.9%
inhibition at 10 µM (LOX IMVI): 100%
inhibition at 10 µM (EKVX): 83.2%
inhibition at 10 µM (NCI-H322M): 90.5%
inhibition at 10 µM (HCT-15): 91.2%
inhibition at 10 µM (TK-10): 100%
inhibition at 10 µM (HOP-62): 86%
IC50 [1]: > 50000 nM
inhibition at 10 µM (COLO 205): 100%
inhibition at 10 µM (SK-OV-3): 100%
inhibition at 10 µM (HOP-92): 100%
inhibition at 10 µM (KM12): 87.5%
inhibition at 10 µM (HT29): 93.7%
inhibition at 10 µM (SF-295): 100%
inhibition at 10 µM (A498): 100%
inhibition at 10 µM (M14): 82.4%
inhibition at 10 µM (MDA-MB-231/ATCC): 100%
inhibition at 10 µM (NCI/ADR-RES): 38%
inhibition at 10 µM (A549/ATCC): 82.7%
inhibition at 10 µM (786-0): 82.7%
